KCNQ1 act: potentiators or activators of KCNQ1 channel, primary screen, cell-based, thallium flux, high-throughput. CHO-K1 KCNQ1, thallium flux FluxOR fluorescence; hits give high values. 310,000 compounds, 0.35% hits. B-score at 10 µM. Potassium voltage-gated channel subfamily KQT member 1 (Homo sapiens), P51787;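 active = fluorescence ratio B-score, a plate-corrected score, at least three library SD, with initial intensity B-score within 5 SD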
Target sequence (P51787 whole entry, looked up): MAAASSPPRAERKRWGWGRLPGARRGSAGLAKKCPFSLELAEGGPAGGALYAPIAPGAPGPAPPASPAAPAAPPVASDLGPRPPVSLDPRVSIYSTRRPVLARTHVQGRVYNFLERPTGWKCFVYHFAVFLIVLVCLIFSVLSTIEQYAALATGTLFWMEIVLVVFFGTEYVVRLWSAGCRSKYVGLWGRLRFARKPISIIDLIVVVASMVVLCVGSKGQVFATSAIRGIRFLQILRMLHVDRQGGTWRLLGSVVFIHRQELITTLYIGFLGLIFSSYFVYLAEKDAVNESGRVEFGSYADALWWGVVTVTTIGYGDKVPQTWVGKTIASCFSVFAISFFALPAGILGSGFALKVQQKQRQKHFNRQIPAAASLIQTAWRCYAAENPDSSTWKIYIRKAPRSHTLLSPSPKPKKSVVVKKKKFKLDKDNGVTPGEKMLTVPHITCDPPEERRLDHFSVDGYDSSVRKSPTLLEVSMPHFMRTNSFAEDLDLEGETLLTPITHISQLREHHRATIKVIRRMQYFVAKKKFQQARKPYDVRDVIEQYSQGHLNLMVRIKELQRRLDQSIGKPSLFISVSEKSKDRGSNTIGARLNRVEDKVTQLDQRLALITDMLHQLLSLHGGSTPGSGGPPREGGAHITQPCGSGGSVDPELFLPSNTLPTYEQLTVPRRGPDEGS
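System: Stable KCNQ1 CHO-K1 line | Incubation: 90 min dye loading and 20 min compound exposure, both at room temperature | Measure: Ratio B score | Medium: Assay buffer for compound exposure, DMSO matched across wells | Compound dosing: Single-concentration screen | Probe or stimulus: K+/Tl+ depolarizing stimulus | Measured by: Kinetic FluxOR fluorescence, 10 s baseline plus 110 s post-stimulus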
hERG protect: hERG rescue from dofetilide block, primary screen, cell-based, CHO-hERG, FluxOR thallium flux, dofetilide IC70 | Voltage-gated inwardly rectifying potassium channel KCNH2 (Homo sapiens), Q12809 | dofetilide IC70 present | activation (rescue from dofetilide block), less the hit threshold, % at 10 µM | 310,000 compounds, 0.51% hits;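 active = activation above the mean of controls blocked by dofetilide plus 5 SD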;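 also: thallium influx through hERG after potassium depolarization seen as dye fluorescence rise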
KCNQ1 inh: inhibitors of human KCNQ1 channel, primary screen, cell-based, thallium flux, high-throughput; Potassium voltage-gated channel subfamily KQT member 1 (Homo sapiens), P51787; CHO-K1 KCNQ1, FluxOR thallium flux fluorescence; hits give high values; B-score at 10 µM; 310,000 compounds, 1.3% hits;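 active = compounds whose thallium flux B-score, printed positive for inhibition, exceeds three library SD while starting fluorescence stays within three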;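 also: channel opened by potassium depolarization with thallium stimulus after 20 min compound exposure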
KCNK3 inh: human KCNK3 channel inhibitors, primary screen, CHO cells, FluxOR thallium flux, B-score; Potassium channel subfamily K member 3 (Homo sapiens), O14649; FluxOR fluorescence; hits give low values; B-score at 10 µM; 340,000 compounds, 0.84% hits; AID 602410, 2012;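 active = B-score under library mean minus 4 SD, starting fluorescence ratio at most library mean plus 5 SD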;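 also: more negative B-score means stronger inhibition of thallium flux through KCNK3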
Kir21 block: inhibitors of mouse Kir2.1 inward-rectifier potassium channel. Inward rectifier potassium channel 2 (Mus musculus), P35561. HEK293-Kir2.1, FluxOR thallium flux fluorescence; hits give low values. B-score at 10 µM. 310,000 compounds, 0.85% hits. AID 1672, 2009;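 active = fluorescence ratio B-score at or below minus 3 SD of library scores, with starting-brightness B-score within 2 SD, cut at about -4.2 in these data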;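 also: channel flux triggered by added potassium and thallium sulfate stimulus; B-score of peak minus minimum fluorescence over baseline after thallium stimulus; more negative B-score means stronger Kir2.1 block with less thallium influx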
KCNK9 block: KCNK9 potassium channel inhibitors, primary screen, HEK293 cells, thallium flux | Potassium channel subfamily K member 9 (Homo sapiens), Q9NPC2 | FluxOR thallium flux fluorescence; hits give low values | B-score at 10 µM | 310,000 compounds, 1.2% hits;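 active = ratio B-score over 3 SD below the library mean, with starting fluorescence within 5 SD of its mean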;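 also: negative B-score means less thallium flux so channel inhibition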
* marks the source's active call; other numbers are inactive results; i = inactive; / = not tested or not shown. This is a sample that favours compounds with a hit; in the whole collection about 3.8% have one here.

SMILES	KCNQ1 act	hERG protect	KCNQ1 inh	KCNK3 inh	Kir21 block	KCNK9 block
Cc1cccn2c(=O)c3cc(C(=O)NC4CCCCC4)c(=N)n(Cc4ccccc4)c3nc12	i	-15	7*	i	1.1	i
NC(=O)c1ccsc1NC(=O)COC(=O)c1cc(=O)[nH]c2ccccc12	i	-20	i	i	0.03	i
CN(c1ccc(OCC(=O)NCCc2ccccc2)cc1)S(=O)(=O)c1ccc(Cl)cc1	i	-11	i	i	-1.1	i
Cc1ccc(S(=O)(=O)N(CC(=O)c2ccccc2)C(=O)N2CCN(C)CC2)cc1	i	-2	i	i	0.06	i
COc1ccc(C(=O)N/N=C/c2c[nH]c3ccccc23)cc1	i	-8	i	i	0.11	i
Cc1nc(-c2ccc(NC(=O)Cc3ccccc3)cc2)cs1	8*	2	i	i	0.2	i
O=[N+]([O-])c1ccc(Nc2nc(NCCO)nc(N3CCCC3)n2)cc1	i	-12	i	i	0.01	i
CCn1c(/C=C/N(C)c2ccccc2)[n+](CC)c2ccc(Cl)cc21	i	-22	13*	i	-1.7	i
COCC1CCN(C(=O)c2cc(COc3ccccc3SC)on2)C1 (configuration not stated)	i	-9	i	i	-1.8	i
COC(=O)C1=C(C)NC(C)=C(C(=O)O[C@@H]2CCCN(Cc3ccccc3)C2)[C@@H]1c1cccc([N+](=O)[O-])c1	i	-15	7*	i	0.63	i
Cn1nc(-c2ccc(Cl)cc2)c2cc(C(=O)N3CCN(c4ccccn4)CC3)sc21	i	-6	i	-13*	0.11	i
COc1ccc(/C=N/NC(=O)C(=O)/C=C2\NC3(CCCC3)Cc3ccccc32)cc1	i	-6	i	i	0.87	-6.6*
CC(CN1CCN(Cc2ccccc2)CC1)c1ccccc1 (configuration not stated)	i	-4	i	i	0.32	i
CCOc1ccc(NC(=O)c2ccc3c(c2)CCN3S(C)(=O)=O)cc1	i	11*	i	i	-1.6	i
Cc1ccc(-c2nn(-c3ccccc3)cc2C2SCC(=O)N2Cc2ccccc2)o1 (configuration not stated)	i	-20	7*	i	-0.66	i
CC(=O)Nc1ccc(C23CC4CC(CC(C4)C2)C3)cc1	i	-13	i	i	-0.1	i
O=C(COC(=O)c1c2c(nc3ccccc13)/C(=C\c1ccco1)CC2)NC1CCCC1	/	/	/	-9.4*	/	/
CNC(=O)C(C)Sc1ccc(S(=O)(=O)N2CCOCC2)cn1 (configuration not stated)	/	/	/	i	/	/
O=C(NCCN1CCOCC1)c1cccn2c(=O)c3c4c(sc3nc12)CCCC4	i	-4	i	/	1.4	i
CC(=O)c1ccc(OCC(O)CN2CCN(S(=O)(=O)c3c(C)c(C)cc(C)c3C)CC2)cc1 (configuration not stated)	i	-7	i	i	-0.2	i
Cc1noc(C)c1COC(=O)C1(c2cccc(F)c2)CCCC1	i	-11	i	i	-4.3*	i
O=C1c2cccc3c([N+](=O)[O-])ccc(c23)C(=O)N1c1ccccn1	i	-14	i	i	-2.5	-6.6*
O=C1CCC(c2ccc(-n3ccnc3)cc2)=NN1	33*	-6	i	i	-0.73	i

Screening data deposited in PubChem BioAssay by Johns Hopkins Ion Channel Center.
